Series [1] relates to Staphylococcus aureus. The series is described as follows: Induction of membrane damage in methicillin-resistant Staphylococcus aureus USA300 measured up to 90 mins by propidium iodide staining based fluorescence spectroscopic analysis.
The subject of series [2] is Staphylococcus aureus. Briefly: Antibacterial activity against Staphylococcus aureus USA400 after 20 hrs by microdilution method. In kind it is functional. Conditions: USA400, 20 h. An outline of the steps:
(§1)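 Incubated ~20 h at 37°C, then read at 630 nm. MIC is the lowest concentration with no detectable growth. Daptomycin assays had 2 mM Ca²⁺ added to the medium. Repeated several times by different investigators.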
For orientation: Dilution methods test growth across graded concentrations, often in twofold steps.

Series [3] is described as follows: Hemolytic activity against human RBC after 1 hr. In kind it is ADME, cell-based, Erythrocyte. Conditions: human red blood cells. An outline of the steps:
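Human red blood cells were washed three times in normal saline (800 g, 10 min) and made up as a 2% suspension. After centrifugation, supernatant absorbance was read at 545 nm. Lysis was set at 100% for 1% Triton X-100 and 0% for untreated cells; HL50 is the 50% hemolytic concentration.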

In a further series the test system is Pseudomonas aeruginosa. The series is described as follows: Antibacterial activity against Pseudomonas aeruginosa PAO1 after 20 hrs by microdilution method. As to conditions: PAO1, 20 h. In kind it is functional. An outline of the steps:
as §1

Series [4] concerns Staphylococcus aureus. Briefly: Inhibition of methicillin-resistant Staphylococcus aureus USA300 preformed biofilms after 24 hrs by XTT assay. The series is classed as functional. An outline of the steps:
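USA300 biofilms formed for 24 h on polystyrene wells, washed, then treated with compounds for 24 h. Remaining biofilm quantified by XTT reduction (2 h, 37°C, absorbance 450 nm, medium-plus-XTT blank). Compared with untreated control.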
For orientation: Formazan colour is commonly taken as a measure of viable cells.

The subject of series [5] is Staphylococcus aureus. The series is described as follows: Inhibition of surface attachment by methicillin-resistant Staphylococcus aureus USA300 assessed as reduction in biofilm formation after 4 hrs by XTT assay. In kind it is functional.
Series [6] has as its system Staphylococcus aureus. Briefly: Antibacterial activity against methicillin-resistant Staphylococcus aureus USA300 after 20 hrs by microdilution method. The series is classed as functional. As to conditions: USA300, 20 h. In a few lines:
(§2)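 MIC = lowest concentration with no detectable growth. pH series run at pH 6.8, 7.4 and 8.0. Daptomycin wells carried 2 mM Ca²⁺. Repeated by different investigators on different dates.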

Series [7] relates to Staphylococcus aureus. The series is described as follows: Antibacterial activity against Staphylococcus aureus Mu50 after 20 hrs by microdilution method. The series is classed as functional. As to conditions: Mu50, 20 h. An outline of the steps: as §1
Series [8] concerns Staphylococcus aureus. Briefly: Antibacterial activity against Staphylococcus aureus USA200 after 20 hrs by microdilution method. In kind it is functional. As to conditions: USA200, 20 h. In a few lines: as §1
Series [9] deals with Staphylococcus aureus. Briefly: Ratio of MIC for methicillin-resistant Staphylococcus aureus USA300 in presence of 100 mM NaCl to MIC for methicillin-resistant Staphylococcus aureus USA300 in absence of 100 mM NaCl. In kind it is functional. An outline of the steps: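 Broth microdilution MIC against S. aureus USA300 in TSB with and without 100 mM NaCl. Inoculum 10⁶ CFU/mL exponential-phase cells, ~20 h at 37°C, OD630 read-out, no-growth endpoint. Ratio of MIC with salt to MIC without salt.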

A short description of series [10]: Retention time of the compound by HPLC method. In kind it is physicochemical.
For series [11], the system named is Staphylococcus aureus. Briefly: Antibacterial activity against Staphylococcus aureus Newman after 20 hrs by microdilution method. In kind it is functional. In a few lines: as §1
Series [12] relates to Staphylococcus aureus. Briefly: Antibacterial activity against methicillin-resistant Staphylococcus aureus USA300 after 20 hrs at pH 6.8 to 8 by microdilution method. In kind it is functional. In a few lines:
as §2

For series [13], the system named is Staphylococcus aureus. Briefly: Antibacterial activity against Staphylococcus aureus UAMS-1 after 20 hrs by microdilution method. The series is classed as functional. As to conditions: UAMS-1, 20 h. In a few lines: as §1
Another series deals with Escherichia coli. The series is described as follows: Antibacterial activity against Escherichia coli ATCC 25922 after 20 hrs by microdilution method. The series is classed as functional. As to conditions: ATCC 25922, 20 h. In a few lines: as §1
Another series relates to Klebsiella pneumoniae. Briefly: Antibacterial activity against Klebsiella pneumoniae ATCC 13883 after 20 hrs by microdilution method. In kind it is functional. Conditions: ATCC 13883, 20 h. An outline of the steps:
as §1

A short description of series [14]: Therapeutic index, ratio of HC50 for human RBC to MIC for methicillin-resistant Staphylococcus aureus USA300. As to conditions: human red blood cells, read-out: TI. In a few lines:
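Supernatant hemoglobin read at 545 nm; 1% Triton X-100 = 100% lysis, untreated = 0%. HL50 divided by USA300 MIC gives the selectivity index.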

Active and inactive are the calls of the source. No cut-off for these calls is given here.

For `CCCC(CCC)(c1c[nH]c2cc(C3=NCCN3)ccc12)c1c[nH]c2cc(C3=NCCN3)ccc12.CS(=O)(=O)O.CS(=O)(=O)O`, the result in the series on Staphylococcus aureus [1] and in the series with Staphylococcus aureus [12] was Active. The minimum inhibitory concentration (MIC) – broadly, the lowest concentration that inhibits growth of the organism – against Staphylococcus aureus [2] was 3.1 µM; in the series on Pseudomonas aeruginosa, > 50 µM; against Staphylococcus aureus [6] it was 1.6 to 3.1 µM; against Staphylococcus aureus [7], 3.1 µM; against Staphylococcus aureus [8], < 1.5 µM; against Staphylococcus aureus [11], 3.1 µM. Besides, the MIC is 12.5 to 25 µM against Staphylococcus aureus [13], > 50 µM against Escherichia coli and > 50 µM in the series on Klebsiella pneumoniae. Moreover, the HC50 – broadly, the concentration giving 50% haemolysis – at 1 h in [3] was 150 µM. The results for the “inhibition (INH)” value in the series with Staphylococcus aureus [4] and in the series with Staphylococcus aureus [5] were 50% and 40%, respectively. For the same compound, the Ratio entry in the series with Staphylococcus aureus [9] is “<=2”. Moreover, in series [10], the Retention_time is listed as 12.102 min. For the same compound, the selectivity ratio in series [14] lay in the range of 48 to 96.

(Values after ChEMBL document CHEMBL3875203, “Small molecule mimics of DFTamP1, a database designed anti-Staphylococcal peptide” (Bioorg Med Chem, 2017).)
